The values that follow come from ChEMBL document CHEMBL1138062 (J Med Chem, 2006).

Active and inactive are the calls of the source. The rule behind the calls is not given here. Where only a bound is given, the exact number is not on record here.

Experiment [1] concerns the target GABA-A receptor; anion channel. In words: Displacement of [3H]muscimol from GABAA receptor in rat brain synaptic membranes. The experiment is classed as cell membranes, Membrane. The essentials:
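Rat brain membrane preparations used for receptor binding. IC50 and Ki treated as log-normally distributed; mean and SEM calculated on the log scale, with the range given as the antilog of log mean ± SEM.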
On the technique in general: Displacement assays read how much labelled ligand stays bound in the presence of the test substance.

The target of experiment [2] is Sodium- and chloride-dependent GABA transporter 1 (Mus musculus) (UniProt P31648). The experiment in a line: Inhibition of [3H]GABA uptake at mouse GABA transporter1 expressed in HEK293 cells at 1 mM. The experiment is classed as cell-based.
Experiment [3] deals with T1, GABA transporter 4 (Mus musculus) (UniProt P31650).
T1 sequence (whole entry): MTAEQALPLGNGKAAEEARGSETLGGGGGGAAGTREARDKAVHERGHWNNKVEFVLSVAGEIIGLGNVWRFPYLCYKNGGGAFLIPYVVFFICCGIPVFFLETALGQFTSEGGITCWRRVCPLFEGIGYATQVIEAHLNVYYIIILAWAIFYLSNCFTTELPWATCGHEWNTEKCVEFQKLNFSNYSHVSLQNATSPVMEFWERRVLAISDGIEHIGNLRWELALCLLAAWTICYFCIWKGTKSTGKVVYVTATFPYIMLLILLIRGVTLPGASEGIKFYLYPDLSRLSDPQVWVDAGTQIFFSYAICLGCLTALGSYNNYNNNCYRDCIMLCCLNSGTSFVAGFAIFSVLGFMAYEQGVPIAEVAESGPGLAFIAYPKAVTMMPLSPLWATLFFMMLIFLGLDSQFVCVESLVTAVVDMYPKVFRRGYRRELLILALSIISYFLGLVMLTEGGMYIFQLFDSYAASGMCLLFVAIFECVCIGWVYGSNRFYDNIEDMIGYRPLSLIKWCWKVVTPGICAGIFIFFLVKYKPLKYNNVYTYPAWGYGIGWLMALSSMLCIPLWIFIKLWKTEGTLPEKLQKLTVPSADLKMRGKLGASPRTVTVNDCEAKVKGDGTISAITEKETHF
In words: Inhibition of [3H]GABA uptake at mouse GABA transporter4 expressed in HEK293 cells at 1 mM. The experiment is classed as cell-based.

A short description of experiment [4]: Agonist activity at GABAA receptor in mouse cerebral cortical neurons assessed as induction of peak current at 3 mM relative to GABA by whole cell patch clamp method. The format is functional. An outline of the steps:
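Peak currents evoked by 3 mM test agent compared with a close to maximal GABA response (600 µM). Specificity was checked by pretreating cells with gabazine (100 µM) for 15 s, then co-applying gabazine (100 µM) with agonist (3 mM). Values are mean ± SE, N = 3–7.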

The species entered for the next experiment is Mus musculus. In words: Inhibition of isoguvacine-induced current in mouse cerebral cortical neurons expressing GABAA receptor by whole cell patch clamp method. The format is functional. The essentials:
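Test agent applied at a range of concentrations against isoguvacine-evoked currents. Currents normalized to the current induced by 20 µM isoguvacine. Mean ± SE from nine neurons. IC50 estimated by linear regression.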
Background: In patch-clamp work, channel activity is measured electrically.

Experiment [5] concerns the target T2, GABA transporter 2 (Mus musculus) (UniProt P31651).
T2 sequence (whole entry): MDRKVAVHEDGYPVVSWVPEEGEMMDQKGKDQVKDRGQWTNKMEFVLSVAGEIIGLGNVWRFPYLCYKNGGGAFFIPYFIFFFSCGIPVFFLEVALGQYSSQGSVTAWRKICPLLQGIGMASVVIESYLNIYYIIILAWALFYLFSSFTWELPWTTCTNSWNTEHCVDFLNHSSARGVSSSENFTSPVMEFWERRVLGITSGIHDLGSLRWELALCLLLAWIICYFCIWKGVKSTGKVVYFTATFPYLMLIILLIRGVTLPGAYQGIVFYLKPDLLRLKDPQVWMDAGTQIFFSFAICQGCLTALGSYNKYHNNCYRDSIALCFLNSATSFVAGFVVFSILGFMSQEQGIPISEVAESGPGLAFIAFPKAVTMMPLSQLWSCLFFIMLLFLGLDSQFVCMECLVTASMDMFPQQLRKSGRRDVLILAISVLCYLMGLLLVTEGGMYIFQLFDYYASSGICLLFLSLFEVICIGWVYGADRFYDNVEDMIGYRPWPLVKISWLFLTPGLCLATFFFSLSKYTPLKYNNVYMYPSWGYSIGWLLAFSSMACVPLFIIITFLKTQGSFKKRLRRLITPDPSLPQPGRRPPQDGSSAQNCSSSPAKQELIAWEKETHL
The experiment in a line: Inhibition of [3H]GABA uptake at mouse GABA transporter2 expressed in HEK293 cells at 1 mM. The experiment is classed as cell-based.

Experiment [6] concerns the target T3, GABA transporter 3 (Mus musculus) (UniProt P31649).
T3 sequence (whole entry): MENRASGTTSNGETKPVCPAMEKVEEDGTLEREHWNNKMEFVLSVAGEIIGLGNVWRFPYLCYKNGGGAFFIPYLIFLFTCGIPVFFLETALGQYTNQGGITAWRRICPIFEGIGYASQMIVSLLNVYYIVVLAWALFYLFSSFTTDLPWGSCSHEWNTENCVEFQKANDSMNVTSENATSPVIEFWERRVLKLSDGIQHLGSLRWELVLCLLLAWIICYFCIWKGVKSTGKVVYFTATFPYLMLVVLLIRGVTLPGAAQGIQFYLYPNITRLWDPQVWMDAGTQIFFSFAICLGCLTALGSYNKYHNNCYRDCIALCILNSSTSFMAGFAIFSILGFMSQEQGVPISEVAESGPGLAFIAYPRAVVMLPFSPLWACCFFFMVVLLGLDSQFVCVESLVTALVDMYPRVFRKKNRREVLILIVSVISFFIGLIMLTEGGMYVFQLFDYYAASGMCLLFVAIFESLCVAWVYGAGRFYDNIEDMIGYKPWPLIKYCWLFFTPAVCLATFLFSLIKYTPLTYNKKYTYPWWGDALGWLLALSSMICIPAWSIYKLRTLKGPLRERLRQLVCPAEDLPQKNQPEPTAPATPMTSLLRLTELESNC
The experiment in a line: Inhibition of [3H]GABA uptake at mouse GABA transporter3 expressed in HEK293 cells at 1 mM. The experiment is classed as cell-based.

The target of the next experiment is GABA-B receptor (rat). The experiment in a line: Inhibition of [3H]GABA binding in GABAB receptor in rat brain synaptic membranes.

With `NCCCc1nonc1O`, the inhibition constant Ki (usually the equilibrium dissociation constant of an inhibitor or competing ligand from its target) in experiment [1] was 27 µM. Also, the inhibition entry in experiment [2], in experiment [3], in experiment [5] and in experiment [6] was “inactive” throughout. For the same molecule, in experiment [4], the Activity is on record as 14%. Besides, the inhibition result in the experiment listed under Mus musculus was “Dose-dependent effect”. For the same molecule, at GABA-B receptor (rat), the concentration for half-maximal inhibition (IC50) (as a rule, the concentration that gives 50% inhibition) amounted to 25 µM.

Molecule `NCCc1nonc1O` came in with a Ki in experiment [1] of 13 µM. For the same molecule, the inhibition result in experiment [2], in experiment [3], in experiment [5] and in experiment [6] was “inactive” throughout. Also, in experiment [4], the Activity was 40%. The inhibition entry in the experiment filed under Mus musculus was “Dose-dependent effect”. The IC50 at GABA-B receptor (rat) was found to be 2 µM.

`NCCCCc1nonc1O`: the IC50 (in experiment [1]; at GABA-B receptor (rat)) was over 100 µM each time. In addition, the inhibition entry in experiment [2], in experiment [3], in experiment [5] and in experiment [6] was “inactive” in each case. In addition, the Activity in experiment [4] amounted to 0.8%. Also, the inhibition result in the experiment listed under Mus musculus was “Dose-dependent effect”.
